Our source for the Ki and Activity values is ChEMBL document CHEMBL1152607, “Tetraiodobenzimidazoles are potent inhibitors of protein kinase CK2” (Bioorg Med Chem, 2009).

pKi: −log10 of the molar value. Activity calls are given as the source filed them. The calls are words filed in the database; no cut-off is given here.

The nature of assay [1]: Inhibition of rat liver Casein kinase 2. A digest of the protocol:
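Ki from Lineweaver–Burk plots: peptide fixed, ATP increasing, with or without several inhibitor concentrations. Alternatively derived from IC50 via the Cheng–Prusoff relationship.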

Assay [2] is described as follows: (§1) Noncompetitive inhibition of rat liver Casein kinase 2 using 80 uM ATP and increasing phosphoacceptor substrate by Lineweaver-Burke plot.
The next assay is filed under the species Rattus norvegicus. Described as §1.

As a reminder, the pKi is the Ki on a negative log10 scale, so that one unit is a factor of ten. In turn, `FC(F)(F)C(F)(F)c1nc2c(I)c(I)c(I)c(I)c2[nH]1` gave a pKi in assay [1] of 7.15.

`Clc1c(Cl)c(I)c2[nH]cnc2c1I` had a pKi in assay [1] of 6.34.

The molecule `O=C(O)Cn1cnc2c(Br)c(Br)c(Br)c(Br)c21` had a pKi in assay [1] of 5.87. Against the preceding molecule, the pKi is 0.47 log units lower.

`Clc1nc2c(I)c(I)c(I)c(I)c2[nH]1`: in assay [1], the pKi was 6.92.

Consider `O=C(O)CSc1nc2c(I)c(I)c(I)c(I)c2[nH]1`, for which, in assay [1], the pKi was 7.27.

`Clc1c(Cl)c(Cl)c2[nH]cnc2c1Cl` had a pKi in assay [2] of 4.68.

In turn, `S=c1[nH]c2c(Br)c(Br)c(Br)c(Br)c2[nH]1` showed a pKi in assay [1] of 6.70.

`FC(F)(F)c1nc2c(Br)c(Br)c(Br)c(Br)c2[nH]1` gave a negative logarithm of the Ki (pKi) in assay [1] of 6.43.

In assay [1], `Brc1c(I)c(I)c2[nH]cnc2c1I` gave a pKi of 7.00.

In assay [1], `CCc1nc2c(I)c(I)c(I)c(I)c2[nH]1` showed a negative-log Ki (pKi) of 7.72.

In the case of `O=C(O)Cn1cnc2c(I)c(I)c(I)c(I)c21`, in assay [1], the pKi was 6.85.

On to `O=c1[nH]c2c(I)c(I)c(I)c(I)c2[nH]1`, for which the pKi in assay [1] was 7.30.

Regarding `CNC(=O)Cn1cnc2c(I)c(I)c(I)c(I)c21`, the pKi in assay [1] was 6.74.

Regarding `NC(=O)Cn1cnc2c(I)c(I)c(I)c(I)c21`, the pKi in assay [1] is 6.89.

Turning to `CNC(=O)Cn1cnc2c(Br)c(Br)c(Br)c(Br)c21`, the pKi in assay [1] was 5.72.

As to `Cc1nc2c(I)c(Cl)c(Cl)c(I)c2[nH]1`, the pKi in assay [1] is 6.48.

`NC(=O)Cn1cnc2c(Br)c(Br)c(Br)c(Br)c21` had a pKi in assay [1] of 5.84.

In turn, `Clc1c(I)c(Cl)c2nc[nH]c2c1I` gave a pKi in assay [1] of 6.23. Compared with the last molecule, the pKi is 0.39 log units higher.

In assay [1], `OCCNc1nc2c(Br)c(Br)c(Br)c(Br)c2[nH]1` had a pKi of 6.85. Against the preceding molecule, the pKi is 0.62 log units higher.

Molecule `Cc1nc2c(I)c(I)c(I)c(I)c2[nH]1` showed a pKi in assay [1] of 7.62.

For `S=c1[nH]c2c(I)c(I)c(I)c(I)c2[nH]1`, in assay [1], the pKi was 7.30. This pKi lies 0.32 log units lower than the previous one.

Consider `Clc1c(I)c(I)c2[nH]cnc2c1I`, for which the pKi in assay [1] was 6.80.

The molecule `O=c1[nH]c2c(Br)c(Br)c(Br)c(Br)c2[nH]1` had a pKi in assay [1] of 6.74.

As to `Brc1c(Br)c(Br)c2[nH]cnc2c1Br`, in assay [1], the pKi was 6.52.

As for `O=C(O)CSc1nc2c(Br)c(Br)c(Br)c(Br)c2[nH]1`, in assay [1], the pKi is 6.92.

For `Brc1c(I)c(Br)c2nc[nH]c2c1I`, in assay [1], the pKi is 7.12.

In the case of `Brc1nc2c(I)c(I)c(I)c(I)c2[nH]1`, in assay [1], the pKi is 7.05. This pKi and that of the molecule before are within 0.2 log units of each other.

The molecule `NNC(=O)Cn1cnc2c(Br)c(Br)c(Br)c(Br)c21` showed a negative-log Ki (pKi) in assay [1] of 5.82.

Regarding `OCCNc1nc2c(I)c(I)c(I)c(I)c2[nH]1`, the pKi in assay [1] was 7.57.

The molecule `Clc1nc2c(Br)c(Br)c(Br)c(Br)c2[nH]1` had a pKi in assay [1] of 6.60.

In the case of `NNC(=O)Cn1cnc2c(I)c(I)c(I)c(I)c21`, the pKi in assay [1] is 6.80. This pKi lies 0.20 log units higher than the previous one.

For `FC(F)(F)C(F)(F)c1nc2c(Br)c(Br)c(Br)c(Br)c2[nH]1`, the pKi in assay [1] was 6.70. The pKi values of the last two molecules are within 0.2 log units of each other.

Regarding `Ic1c(I)c(I)c2[nH]cnc2c1I`, in the assay listed under Rattus norvegicus, the outcome was Active. This molecule had a pKi in assay [1] of 7.64.

In assay [1], `Brc1nc2c(Br)c(Br)c(Br)c(Br)c2[nH]1` gave a pKi of 6.43.

The molecule `FC(F)(F)c1nc2c(I)c(I)c(I)c(I)c2[nH]1` had a pKi in assay [1] of 6.92.
